According to ChEMBL document CHEMBL5661979, “Pharmacological inhibition of BMK1 suppresses tumor growth through promyelocytic leukemia protein” (Cancer Cell, 2010):
Calls of active or inactive are those of the source. No cut-off for these calls is given here.

Tests used:
[1] = target: Serine/threonine-protein kinase LATS2 (Homo sapiens, UniProt Q9NRM7); test: Inhibition of LATS2 in human HeLa cells lysate pre incubated for 15 mins followed by ADP acyl phosphate probe addition and measured after 10 mins by LC-MS/MS analysis; assay type: subcellular
Serine/threonine-protein kinase LATS2, sequence (Q9NRM7 whole entry): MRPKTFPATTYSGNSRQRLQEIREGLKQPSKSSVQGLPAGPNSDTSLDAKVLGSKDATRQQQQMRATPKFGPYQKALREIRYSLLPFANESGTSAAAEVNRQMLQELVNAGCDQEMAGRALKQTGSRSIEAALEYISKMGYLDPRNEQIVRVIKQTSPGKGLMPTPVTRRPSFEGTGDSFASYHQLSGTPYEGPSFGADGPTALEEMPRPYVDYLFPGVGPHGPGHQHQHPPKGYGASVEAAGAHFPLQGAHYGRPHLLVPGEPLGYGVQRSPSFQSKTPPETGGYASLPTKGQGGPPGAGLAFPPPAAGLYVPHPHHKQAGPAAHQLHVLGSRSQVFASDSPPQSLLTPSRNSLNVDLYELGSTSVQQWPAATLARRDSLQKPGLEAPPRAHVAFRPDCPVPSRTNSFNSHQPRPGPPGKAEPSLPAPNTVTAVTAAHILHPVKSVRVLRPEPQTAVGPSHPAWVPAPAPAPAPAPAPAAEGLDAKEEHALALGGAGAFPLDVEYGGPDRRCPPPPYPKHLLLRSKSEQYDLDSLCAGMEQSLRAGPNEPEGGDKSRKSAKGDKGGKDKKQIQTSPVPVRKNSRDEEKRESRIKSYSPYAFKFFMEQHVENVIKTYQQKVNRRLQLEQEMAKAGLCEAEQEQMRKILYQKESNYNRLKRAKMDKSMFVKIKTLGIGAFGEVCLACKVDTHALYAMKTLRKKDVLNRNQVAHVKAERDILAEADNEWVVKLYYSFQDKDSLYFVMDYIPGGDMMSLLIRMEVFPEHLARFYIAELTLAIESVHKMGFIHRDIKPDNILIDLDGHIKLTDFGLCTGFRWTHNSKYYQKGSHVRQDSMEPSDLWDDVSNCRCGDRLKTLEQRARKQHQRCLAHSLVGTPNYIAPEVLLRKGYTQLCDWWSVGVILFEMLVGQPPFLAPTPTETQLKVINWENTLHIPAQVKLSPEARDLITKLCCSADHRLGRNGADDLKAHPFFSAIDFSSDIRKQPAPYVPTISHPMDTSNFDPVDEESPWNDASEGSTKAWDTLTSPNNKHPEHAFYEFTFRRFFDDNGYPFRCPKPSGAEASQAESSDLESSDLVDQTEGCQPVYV

[2] = target: Serine/threonine-protein kinase MARK1 (Homo sapiens, UniProt Q9P0L2); test: Inhibition of MARK1 in human HeLa cells lysate pre incubated for 15 mins followed by ADP acyl phosphate probe addition and measured after 10 mins by LC-MS/MS analysis; assay type: subcellular
[3] = target: 3-phosphoinositide-dependent protein kinase 1 (Homo sapiens, UniProt O15530); test: Inhibition of PDK1 in human HeLa cells lysate pre incubated for 15 mins followed by ADP acyl phosphate probe addition and measured after 10 mins by LC-MS/MS analysis; assay type: subcellular
3-phosphoinositide-dependent protein kinase 1, sequence (O15530 whole entry, the tested form may be a part): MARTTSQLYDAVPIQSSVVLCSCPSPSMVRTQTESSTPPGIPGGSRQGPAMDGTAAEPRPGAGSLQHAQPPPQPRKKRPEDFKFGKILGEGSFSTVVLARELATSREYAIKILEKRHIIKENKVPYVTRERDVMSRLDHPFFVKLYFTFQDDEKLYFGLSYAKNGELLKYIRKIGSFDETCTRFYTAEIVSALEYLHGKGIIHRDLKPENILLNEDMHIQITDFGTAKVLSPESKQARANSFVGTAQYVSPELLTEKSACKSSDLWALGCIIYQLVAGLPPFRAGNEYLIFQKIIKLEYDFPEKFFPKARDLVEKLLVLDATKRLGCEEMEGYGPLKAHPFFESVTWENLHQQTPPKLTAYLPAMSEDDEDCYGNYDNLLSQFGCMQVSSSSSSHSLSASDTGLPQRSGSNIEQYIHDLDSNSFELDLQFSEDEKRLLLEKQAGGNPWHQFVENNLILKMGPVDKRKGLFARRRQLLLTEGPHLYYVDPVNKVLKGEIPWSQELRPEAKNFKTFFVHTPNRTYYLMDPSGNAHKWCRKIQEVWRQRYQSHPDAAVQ

[4] = target: Ribosomal protein S6 kinase alpha-3 (Homo sapiens, UniProt P51812); test: Inhibition of RSK2 domain 1 in human HeLa cells lysate pre incubated for 15 mins followed by ADP acyl phosphate probe addition and measured after 10 mins by LC-MS/MS analysis; assay type: subcellular
Ribosomal protein S6 kinase alpha-3, sequence (P51812 whole entry, the tested form may be a part): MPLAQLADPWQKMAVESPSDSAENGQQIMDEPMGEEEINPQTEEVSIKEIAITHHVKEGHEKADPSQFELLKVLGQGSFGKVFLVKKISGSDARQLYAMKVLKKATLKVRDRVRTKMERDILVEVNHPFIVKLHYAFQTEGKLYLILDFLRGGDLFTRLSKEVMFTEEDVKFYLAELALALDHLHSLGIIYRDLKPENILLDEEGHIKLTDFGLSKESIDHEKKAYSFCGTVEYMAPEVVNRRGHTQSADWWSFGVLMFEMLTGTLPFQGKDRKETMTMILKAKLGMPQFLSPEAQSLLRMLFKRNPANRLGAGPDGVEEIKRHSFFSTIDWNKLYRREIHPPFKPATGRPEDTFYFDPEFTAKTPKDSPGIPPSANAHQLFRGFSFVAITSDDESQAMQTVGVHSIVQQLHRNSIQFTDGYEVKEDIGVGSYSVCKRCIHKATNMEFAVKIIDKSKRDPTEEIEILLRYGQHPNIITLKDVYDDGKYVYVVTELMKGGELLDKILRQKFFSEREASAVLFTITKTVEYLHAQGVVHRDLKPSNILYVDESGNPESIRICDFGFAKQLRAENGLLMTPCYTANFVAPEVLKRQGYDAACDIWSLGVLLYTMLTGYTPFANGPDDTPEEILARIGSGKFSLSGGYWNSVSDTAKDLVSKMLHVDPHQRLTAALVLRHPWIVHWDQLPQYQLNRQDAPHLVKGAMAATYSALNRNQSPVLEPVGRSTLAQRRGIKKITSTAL

[5] = target: Macrophage-stimulating protein receptor (Homo sapiens, UniProt Q04912); test: Inhibition of RON in human HeLa cells lysate at 50 uM pre incubated for 15 mins followed by ADP acyl phosphate probe addition and measured after 10 mins by LC-MS/MS analysis relative to control; assay type: subcellular; settings: time 25.0 min
Macrophage-stimulating protein receptor, sequence (Q04912 25-304 limits assumed): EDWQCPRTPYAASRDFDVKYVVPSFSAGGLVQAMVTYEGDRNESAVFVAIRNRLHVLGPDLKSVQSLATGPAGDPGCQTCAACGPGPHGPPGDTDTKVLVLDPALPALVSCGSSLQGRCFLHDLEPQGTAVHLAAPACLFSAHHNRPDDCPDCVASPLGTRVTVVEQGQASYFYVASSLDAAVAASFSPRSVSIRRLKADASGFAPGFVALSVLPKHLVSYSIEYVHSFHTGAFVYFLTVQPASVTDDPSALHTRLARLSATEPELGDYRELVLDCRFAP
Macrophage-stimulating protein receptor, sequence (Q04912 310-1400 limits assumed): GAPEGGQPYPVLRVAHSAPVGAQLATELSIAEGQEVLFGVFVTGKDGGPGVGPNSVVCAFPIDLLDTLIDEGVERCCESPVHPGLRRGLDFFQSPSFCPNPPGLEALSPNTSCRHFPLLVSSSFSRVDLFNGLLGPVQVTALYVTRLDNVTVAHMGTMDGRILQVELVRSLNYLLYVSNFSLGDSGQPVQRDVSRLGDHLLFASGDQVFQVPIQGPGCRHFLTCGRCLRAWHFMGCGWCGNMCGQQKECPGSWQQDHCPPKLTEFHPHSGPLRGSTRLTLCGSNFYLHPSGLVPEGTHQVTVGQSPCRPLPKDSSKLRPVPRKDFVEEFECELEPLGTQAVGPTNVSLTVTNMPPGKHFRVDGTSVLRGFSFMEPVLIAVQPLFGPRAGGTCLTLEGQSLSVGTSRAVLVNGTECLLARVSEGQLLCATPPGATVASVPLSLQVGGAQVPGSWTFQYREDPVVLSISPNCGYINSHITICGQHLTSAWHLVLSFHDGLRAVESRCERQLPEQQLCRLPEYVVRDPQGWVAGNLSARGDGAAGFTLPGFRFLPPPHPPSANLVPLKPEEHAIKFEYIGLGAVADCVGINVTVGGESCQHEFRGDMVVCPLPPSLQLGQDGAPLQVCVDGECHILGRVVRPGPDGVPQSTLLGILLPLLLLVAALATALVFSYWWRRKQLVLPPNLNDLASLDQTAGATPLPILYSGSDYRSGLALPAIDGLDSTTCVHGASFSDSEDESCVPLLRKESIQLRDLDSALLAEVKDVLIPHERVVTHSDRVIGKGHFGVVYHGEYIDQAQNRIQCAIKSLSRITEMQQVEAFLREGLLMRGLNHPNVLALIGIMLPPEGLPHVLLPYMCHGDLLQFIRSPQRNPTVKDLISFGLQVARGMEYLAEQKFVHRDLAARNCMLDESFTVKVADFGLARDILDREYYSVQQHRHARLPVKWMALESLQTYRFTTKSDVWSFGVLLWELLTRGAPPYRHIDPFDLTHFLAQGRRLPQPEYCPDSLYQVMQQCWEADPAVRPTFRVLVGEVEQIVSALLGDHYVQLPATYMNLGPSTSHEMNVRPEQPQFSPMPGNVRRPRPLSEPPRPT

[6] = target: Serine/threonine-protein kinase Nek8 (Homo sapiens) (UniProt Q86SG6); test: Inhibition of NEK8 in human HeLa cells lysate at 10 uM pre incubated for 15 mins followed by ADP acyl phosphate probe addition and measured after 10 mins by LC-MS/MS analysis relative to control; assay type: subcellular; settings: time 25.0 min
Serine/threonine-protein kinase Nek8 (Homo sapiens), sequence (Q86SG6 whole entry): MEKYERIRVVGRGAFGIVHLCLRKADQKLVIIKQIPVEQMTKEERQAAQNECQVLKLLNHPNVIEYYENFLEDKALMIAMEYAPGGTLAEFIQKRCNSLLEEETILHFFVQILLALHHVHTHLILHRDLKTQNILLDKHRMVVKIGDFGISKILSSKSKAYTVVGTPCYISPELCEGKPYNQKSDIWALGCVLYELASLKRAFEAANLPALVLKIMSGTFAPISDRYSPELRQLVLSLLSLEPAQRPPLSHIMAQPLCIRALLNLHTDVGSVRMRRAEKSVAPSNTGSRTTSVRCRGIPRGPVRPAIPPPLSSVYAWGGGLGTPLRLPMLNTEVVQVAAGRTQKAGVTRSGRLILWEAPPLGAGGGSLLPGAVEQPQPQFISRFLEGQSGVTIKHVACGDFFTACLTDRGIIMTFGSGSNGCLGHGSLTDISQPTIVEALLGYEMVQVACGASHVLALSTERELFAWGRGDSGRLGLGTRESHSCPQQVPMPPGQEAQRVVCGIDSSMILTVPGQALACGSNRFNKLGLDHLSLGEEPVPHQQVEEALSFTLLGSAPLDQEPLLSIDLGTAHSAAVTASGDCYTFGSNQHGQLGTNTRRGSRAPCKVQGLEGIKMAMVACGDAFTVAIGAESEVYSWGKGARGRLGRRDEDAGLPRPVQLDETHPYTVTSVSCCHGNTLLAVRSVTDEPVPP

[7] = target: T1, Interleukin-1 receptor-associated kinase 4 (Homo sapiens) (UniProt Q9NWZ3); test: Inhibition of IRAK4 in human HeLa cells lysate at 50 uM pre incubated for 15 mins followed by ATP acyl phosphate probe addition and measured after 10 mins by LC-MS/MS analysis relative to control; assay type: subcellular; settings: time 25.0 min
T1 sequence (whole entry): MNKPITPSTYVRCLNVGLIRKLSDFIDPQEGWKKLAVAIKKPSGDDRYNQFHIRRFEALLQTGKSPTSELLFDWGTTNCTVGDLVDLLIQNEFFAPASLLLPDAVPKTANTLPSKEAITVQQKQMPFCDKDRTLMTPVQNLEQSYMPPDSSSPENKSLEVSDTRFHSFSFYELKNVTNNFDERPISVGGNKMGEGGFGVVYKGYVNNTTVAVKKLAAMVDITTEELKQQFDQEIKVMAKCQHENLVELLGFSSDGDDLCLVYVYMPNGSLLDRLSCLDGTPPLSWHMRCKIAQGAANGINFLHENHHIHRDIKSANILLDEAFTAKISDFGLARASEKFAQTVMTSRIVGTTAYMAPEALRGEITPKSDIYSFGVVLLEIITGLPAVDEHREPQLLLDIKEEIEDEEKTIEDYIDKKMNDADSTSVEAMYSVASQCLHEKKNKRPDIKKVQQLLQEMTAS

[8] = target: Cyclin-dependent kinase 10 (Homo sapiens, UniProt Q15131); test: Inhibition of CDK10 in human HeLa cells lysate at 50 uM pre incubated for 15 mins followed by ATP acyl phosphate probe addition and measured after 10 mins by LC-MS/MS analysis relative to control; assay type: subcellular; settings: time 25.0 min
Cyclin-dependent kinase 10, sequence (Q15131 whole entry, the tested form may be a part): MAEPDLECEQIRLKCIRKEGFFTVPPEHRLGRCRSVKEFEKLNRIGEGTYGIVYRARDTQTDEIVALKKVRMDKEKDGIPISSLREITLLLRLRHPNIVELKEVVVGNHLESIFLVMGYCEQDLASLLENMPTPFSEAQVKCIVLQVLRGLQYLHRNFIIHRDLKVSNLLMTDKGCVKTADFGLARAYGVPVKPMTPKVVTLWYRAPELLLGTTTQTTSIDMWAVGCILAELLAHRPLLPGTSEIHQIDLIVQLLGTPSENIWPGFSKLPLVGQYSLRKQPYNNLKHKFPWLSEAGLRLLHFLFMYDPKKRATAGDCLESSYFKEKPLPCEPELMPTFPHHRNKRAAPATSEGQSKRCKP
Procedure, shortened: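 KiNativ profiling in HeLa lysate (5 mg/mL total protein). Lysate incubated 15 min with inhibitor at 50, 10, 2, 0.8 or 0 μM. ATP or ADP acylphosphate probe then added (5 μM final) and reacted 10 min. Reaction stopped with urea and analysed by targeted MS, using up to four fragment ions per kinase peptide-probe conjugate. % inhibition taken against untreated lysate. Run in duplicate.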

[9] = target: Ribosomal protein S6 kinase alpha-1 (Homo sapiens, UniProt Q15418); test: Inhibition of RSK1 domain 2 in human HeLa cells lysate at 10 uM pre incubated for 15 mins followed by ATP acyl phosphate probe addition and measured after 10 mins by LC-MS/MS analysis relative to control; assay type: subcellular; settings: time 25.0 min
[10] = target: T2, Serine/threonine-protein kinase A-Raf (Homo sapiens) (UniProt P10398); test: Inhibition of ARAF in human HeLa cells lysate at 10 uM pre incubated for 15 mins followed by ATP acyl phosphate probe addition and measured after 10 mins by LC-MS/MS analysis relative to control; assay type: subcellular; settings: time 25.0 min
T2 sequence (whole entry): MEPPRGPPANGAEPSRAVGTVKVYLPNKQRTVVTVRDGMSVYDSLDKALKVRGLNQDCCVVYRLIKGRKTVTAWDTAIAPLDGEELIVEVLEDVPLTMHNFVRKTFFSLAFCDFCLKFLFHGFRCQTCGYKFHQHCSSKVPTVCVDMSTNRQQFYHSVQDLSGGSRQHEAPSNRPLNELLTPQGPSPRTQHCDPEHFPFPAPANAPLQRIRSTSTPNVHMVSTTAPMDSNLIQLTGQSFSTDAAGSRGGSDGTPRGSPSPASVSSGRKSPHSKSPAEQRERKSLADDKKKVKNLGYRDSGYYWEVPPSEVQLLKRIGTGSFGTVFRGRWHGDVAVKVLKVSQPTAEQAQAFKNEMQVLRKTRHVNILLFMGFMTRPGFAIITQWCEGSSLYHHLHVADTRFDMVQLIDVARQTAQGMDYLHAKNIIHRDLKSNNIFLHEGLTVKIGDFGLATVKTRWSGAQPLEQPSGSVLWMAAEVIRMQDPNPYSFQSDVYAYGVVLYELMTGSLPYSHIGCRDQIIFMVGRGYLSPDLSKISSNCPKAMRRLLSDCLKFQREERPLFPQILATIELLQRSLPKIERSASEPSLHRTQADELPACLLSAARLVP
Procedure, shortened: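 KiNativ-type profiling in HeLa lysate (5 mg/mL total protein). Lysate preincubated 15 min with inhibitor at 50, 10, 2, 0.8 or 0 μM, then ATP or ADP acylphosphate probe added (5 μM final) for 10 min. Reaction stopped with urea and analysed by targeted MS, using up to four fragment ions per kinase peptide-probe conjugate. % inhibition calculated against untreated lysate. Duplicate reactions.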

[11] = Inhibition of HGK/MINK/TNIK in human HeLa cells lysate at 10 uM pre incubated for 15 mins followed by ATP acyl phosphate probe addition and measured after 10 mins by LC-MS/MS analysis relative to control; settings: 25 min, condition cancer
[12] = Inhibition of MAP3K2/3 in human HeLa cells lysate at 2 uM pre incubated for 15 mins followed by ATP acyl phosphate probe addition and measured after 10 mins by LC-MS/MS analysis relative to control; settings: 25 min, condition cancer
[13] = Plasma concentration in C57Bl/6 mouse at 50 mg/kg, ip administered for 8 day and measured 8 hr post last dose by LC-MS/MS analysis; assay type: ADME, organism-based
[14] = Plasma concentration in C57Bl/6 mouse at 50 mg/kg, ip administered for 13 day and measured 8 hr post last dose by LC-MS/MS analysis; assay type: ADME, organism-based
Mus musculus = test: Antiangiogenic activity in C57Bl/6 mouse implanted with matrigel assessed as reduction in bFGF-induced angiogenesis at 50 mg/kg, ip for 6 days by Masson's trichrome staining based assay; assay type: functional, organism-based; settings: time 6.0 day
Procedure, shortened: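 Mice were implanted with Matrigel containing 400 ng/mL bFGF. From the next day they received drug or vehicle for 6 days. Plugs were then harvested, sectioned and stained with Masson's trichrome; hemoglobin content of the plugs was also measured. n = 6 mice, 9 slices.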

With CCOc1cc(N2CCC(O)CC2)ccc1Nc1ncc2c(n1)N(C)c1ccccc1C(=O)N2C the IC50 [1] was > 50 µM, the IC50 [2] was > 50 µM and the IC50 [3] was > 50 µM. The IC50 [4] was > 50 µM, the inhibition [5] was 24% and the inhibition [6] was -0.8%. For the same compound, the inhibition [7] was 15.6%, the inhibition [8] was -0.4% and the inhibition [9] was 20.9%. It also gave an inhibition [10] of 11.2%, an inhibition at 10 µM [11] of -6.3% and an inhibition at 2 µM [12] of -2.1%. For the same compound, the concentration at 192 h [13] was 12.8 µM, the concentration at 312 h [14] was 11.1 µM and the Activity (Mus musculus) was “Active”.
